According to ChEMBL document CHEMBL1156941, “Discovery of small molecule isozyme non-specific inhibitors of mammalian acetyl-CoA carboxylase 1 and 2” (Bioorg Med Chem Lett, 2010):
pIC50: −log10 of the molar value.

Legend:
Acetyl-CoA carboxylase 1 = Acetyl-CoA carboxylase 1 (Rattus norvegicus, UniProt P11497); experiment: Inhibition of rat liver ACC1 after 7 mins by liquid scintillation counter
Acetyl-CoA carboxylase 2 = Acetyl-CoA carboxylase 2 (Homo sapiens, UniProt O00763); experiment: Inhibition of human recombinant ACC2 expressed in CHO cells after 1 hr by fluorescence reader; format: cell-based
Sequence of Acetyl-CoA carboxylase 2 (O00763 whole entry): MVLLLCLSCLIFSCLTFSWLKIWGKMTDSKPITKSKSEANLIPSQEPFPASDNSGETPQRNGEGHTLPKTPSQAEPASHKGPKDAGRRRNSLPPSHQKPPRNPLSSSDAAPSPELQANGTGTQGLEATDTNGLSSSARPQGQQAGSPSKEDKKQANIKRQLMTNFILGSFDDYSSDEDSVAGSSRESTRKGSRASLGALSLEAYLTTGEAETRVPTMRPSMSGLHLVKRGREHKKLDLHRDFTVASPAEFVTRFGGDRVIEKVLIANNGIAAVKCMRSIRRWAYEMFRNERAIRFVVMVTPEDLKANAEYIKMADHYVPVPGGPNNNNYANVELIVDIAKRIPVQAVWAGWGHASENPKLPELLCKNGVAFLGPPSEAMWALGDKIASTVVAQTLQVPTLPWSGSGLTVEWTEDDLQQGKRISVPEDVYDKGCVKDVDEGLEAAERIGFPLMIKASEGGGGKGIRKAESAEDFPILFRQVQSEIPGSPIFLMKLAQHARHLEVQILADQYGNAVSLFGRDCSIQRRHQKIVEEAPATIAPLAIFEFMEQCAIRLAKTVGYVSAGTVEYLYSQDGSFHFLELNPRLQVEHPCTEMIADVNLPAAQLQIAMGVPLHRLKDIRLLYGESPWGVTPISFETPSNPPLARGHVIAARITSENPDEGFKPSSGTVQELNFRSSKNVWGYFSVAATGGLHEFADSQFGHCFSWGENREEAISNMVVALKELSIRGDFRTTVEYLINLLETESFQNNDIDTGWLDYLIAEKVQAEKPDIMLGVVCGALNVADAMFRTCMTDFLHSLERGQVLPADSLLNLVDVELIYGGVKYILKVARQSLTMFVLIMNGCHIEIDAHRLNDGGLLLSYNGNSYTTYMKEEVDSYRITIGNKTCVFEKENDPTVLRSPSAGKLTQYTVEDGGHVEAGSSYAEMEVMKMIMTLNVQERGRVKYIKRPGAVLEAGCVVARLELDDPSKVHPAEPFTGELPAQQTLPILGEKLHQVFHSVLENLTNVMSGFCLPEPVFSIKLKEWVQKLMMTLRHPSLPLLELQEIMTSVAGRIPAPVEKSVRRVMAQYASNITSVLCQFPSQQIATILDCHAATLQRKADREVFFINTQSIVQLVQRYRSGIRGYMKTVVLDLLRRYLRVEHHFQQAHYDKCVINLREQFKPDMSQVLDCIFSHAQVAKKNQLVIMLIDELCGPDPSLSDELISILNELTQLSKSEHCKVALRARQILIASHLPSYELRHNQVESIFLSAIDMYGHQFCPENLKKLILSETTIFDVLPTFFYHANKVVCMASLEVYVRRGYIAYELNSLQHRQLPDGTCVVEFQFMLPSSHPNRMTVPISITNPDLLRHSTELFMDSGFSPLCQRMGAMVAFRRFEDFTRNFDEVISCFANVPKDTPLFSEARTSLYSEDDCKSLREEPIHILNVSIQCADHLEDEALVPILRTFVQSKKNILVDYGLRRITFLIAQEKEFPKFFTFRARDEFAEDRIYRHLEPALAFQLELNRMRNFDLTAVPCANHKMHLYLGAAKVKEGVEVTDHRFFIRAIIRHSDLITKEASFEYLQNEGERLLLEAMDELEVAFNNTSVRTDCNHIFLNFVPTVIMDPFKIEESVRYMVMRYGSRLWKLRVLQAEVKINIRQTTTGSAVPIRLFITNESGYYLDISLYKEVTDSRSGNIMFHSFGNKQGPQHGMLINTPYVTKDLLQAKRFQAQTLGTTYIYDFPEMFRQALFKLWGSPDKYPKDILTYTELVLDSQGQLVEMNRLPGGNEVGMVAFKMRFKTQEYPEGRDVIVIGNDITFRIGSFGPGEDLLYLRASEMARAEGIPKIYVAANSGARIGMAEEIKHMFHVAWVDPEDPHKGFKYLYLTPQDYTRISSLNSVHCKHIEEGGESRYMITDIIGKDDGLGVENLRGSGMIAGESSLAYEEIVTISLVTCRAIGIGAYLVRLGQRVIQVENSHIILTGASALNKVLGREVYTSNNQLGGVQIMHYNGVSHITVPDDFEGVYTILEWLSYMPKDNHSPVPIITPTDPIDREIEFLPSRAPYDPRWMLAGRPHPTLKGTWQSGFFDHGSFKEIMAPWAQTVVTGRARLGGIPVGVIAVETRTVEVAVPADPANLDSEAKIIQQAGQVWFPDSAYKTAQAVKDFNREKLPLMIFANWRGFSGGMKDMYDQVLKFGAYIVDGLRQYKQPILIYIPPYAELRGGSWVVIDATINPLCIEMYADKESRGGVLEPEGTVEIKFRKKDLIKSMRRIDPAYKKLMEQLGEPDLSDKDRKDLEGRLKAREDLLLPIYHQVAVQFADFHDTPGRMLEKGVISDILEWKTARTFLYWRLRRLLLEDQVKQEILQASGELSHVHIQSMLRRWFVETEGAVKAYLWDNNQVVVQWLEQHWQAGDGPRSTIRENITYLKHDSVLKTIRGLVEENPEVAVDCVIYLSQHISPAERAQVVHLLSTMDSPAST
Procedure, shortened: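 Purified recombinant human ACC2, from conditioned medium captured on avidin resin and eluted with biotin, then dialyzed. Compounds in DMSO, final DMSO 1%. Run 1 h at room temperature. ADP measured by Transcreener fluorescence polarization after a further 1 h.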

[1] = Cmax in rat at 5 mg/kg, po; format: ADME, organism-based; design: dose 5 mg/kg, route oral; settings: in vivo
Procedure, shortened: (§1)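 Rat pharmacokinetics. Intravenous dose 1 mg/kg, giving CL in mL/min/kg and Vdss in L/kg. Oral dose 5 mg/kg, giving Cmax in ng/mL, %F and t1/2 in h.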

[2] = Clearance in rat at 1 mg/kg, iv; format: ADME, organism-based; design: dose 1 mg/kg, route intravenous; settings: in vivo; procedure, shortened: as §1
[3] = Volume of distribution at steady state in rat at 1 mg/kg, iv; format: ADME, organism-based; design: dose 1 mg/kg, route intravenous; settings: in vivo, read-out: Vdss; procedure, shortened: as §1
[4] = Oral bioavailability in rat at 5 mg/kg; format: ADME, organism-based; settings: in vivo; procedure, shortened: as §1
[5] = Half life in rat at 5 mg/kg, po; format: ADME, organism-based; design: dose 5 mg/kg, route oral; settings: in vivo; procedure, shortened: as §1
[6] = Half life in rat at 1 mg/kg, iv administered with methylcellulose; format: ADME, organism-based; design: dose 1 mg/kg, route intravenous; settings: in vivo
[7] = Clearance in rat at 1 mg/kg, iv administered with methylcellulose; format: ADME, organism-based; design: dose 1 mg/kg, route intravenous; settings: in vivo
[8] = Volume of distribution at steady state in rat at 1 mg/kg, iv administered with methylcellulose; format: ADME, organism-based; design: dose 1 mg/kg, route intravenous; settings: in vivo, read-out: Vdss
[9] = Oral bioavailability in rat at 3 mg/kg administered with methylcellulose; format: ADME, organism-based; settings: in vivo
[10] = Oral bioavailability in rat at 3 mg/kg administered with lipid emulsion; format: ADME, organism-based; settings: in vivo
[11] = Oral bioavailability in rat at 3 mg/kg administered with spray-dried dispersion; format: ADME, organism-based; settings: in vivo
[12] = Half life in Beagle dog at 1 mg/kg, iv administered with 40% PEG400 and 60% glycerol; format: ADME, organism-based, Canis lupus familiaris; design: dose 1 mg/kg, route intravenous; settings: in vivo
[13] = Clearance in Beagle dog at 1 mg/kg, iv administered with 40% PEG400 and 60% glycerol; format: ADME, organism-based, Canis lupus familiaris; design: dose 1 mg/kg, route intravenous; settings: in vivo
[14] = Volume of distribution at steady state in Beagle dog at 1 mg/kg, iv administered with 40% PEG400 and 60% glycerol; format: ADME, organism-based, Canis lupus familiaris; design: dose 1 mg/kg, route intravenous; settings: in vivo, read-out: Vdss

Row | SMILES | pIC50 (Acetyl-CoA carboxylase 1) | pIC50 (Acetyl-CoA carboxylase 2) | further results
1 | Cc1nc(-c2ccc3c(c2)C(=O)CC2(CCN(C(=O)c4cc(C)c5[nH]ncc5c4)CC2)O3)co1 | 7.72 | 7.52 | –
2 | COc1cccc2c1C(=O)CC1(CCN(C(=O)c3cccc4cn[nH]c34)CC1)O2 | – | < 6.00 | –
3 | COc1cccc2c1C(=O)CC1(CCN(C(=O)c3ccc4nn[nH]c4c3)CC1)O2 | 5.53 | 6.30 | –
4 | COc1cccc2c1C(=O)CC1(CCN(C(=O)c3ccc4[nH]c(C(N)=O)nc4c3)CC1)O2 | 7.46 | 7.80 | –
5 | Cc1n[nH]c2c(C)cc(C(=O)N3CCC4(CC3)CC(=O)c3ncccc3O4)cc12 | 6.60 | 6.44 | –
6 | COc1cccc2c1C(=O)CC1(CCN(C(=O)c3ccc4nc(-c5cccnc5)[nH]c4c3)CC1)O2 | 7.59 | 7.72 | –
7 | Cc1cc(-c2ccc3c(c2)C(=O)CC2(CCN(C(=O)c4cc(C)c5[nH]ncc5c4)CC2)O3)n[nH]1 | 7.74 | 8.12 | –
8 | COc1cccc2c1C(=O)CC1(CCN(C(=O)c3cc(C)c4[nH]nc(C)c4c3)CC1)O2 | 7.38 | 7.96 | –
9 | COc1cccc2c1C(=O)CC1(CCN(C(=O)c3ccc4nc[nH]c4c3)CC1)O2 | 6.67 | 6.95 | –
10 | Cc1cc2c(cc1C)C(=O)CC1(CCN(C(=O)c3cc(C)c4[nH]ncc4c3)CC1)O2 | 7.66 | 7.32 | –
11 | COc1cccc2c1C(=O)CC1(CCN(C(=O)c3ccc4[nH]c(-c5ccccn5)nc4c3)CC1)O2 | 7.59 | 7.92 | –
12 | Cc1cc(C(=O)N2CCC3(CC2)CC(=O)c2cc(-c4cc[nH]n4)ccc2O3)cc2cn[nH]c12 | 7.74 | 8.35 | –
13 | COc1cccc2c1C(=O)CC1(CCN(C(=O)c3cc(C)c4[nH]ncc4c3)CC1)O2 | 6.98 | 8.19 | –
14 | COc1cccc2c1C(=O)CC1(CCN(C(=O)c3ccc4[nH]c(C)nc4c3)CC1)O2 | 6.18 | < 6.00 | –
15 | O=C1CC2(CCN(C(=O)c3cccc4cn[nH]c34)CC2)Oc2ccc(Cl)cc21 | – | 5.67 | –
16 | Cc1cc(C(=O)N2CCC3(CC2)CC(=O)c2cc(-c4ccn(C)n4)ccc2O3)cc2cn[nH]c12 | 7.51 | 8.21 | –
17 | COc1nc(C)cc2c1C(=O)CC1(CCN(C(=O)c3cc(C)c4[nH]ncc4c3)CC1)O2 | 7.47 | 7.32 | –
18 | COc1cccc2c1C(=O)CC1(CCN(C(=O)c3ccc4nc(-c5ccn(C)n5)[nH]c4c3)CC1)O2 | 7.72 | – | –
19 | Cc1cc(C(=O)N2CCC3(CC2)CC(=O)c2cc(-c4cnn(C)c4)ccc2O3)cc2cn[nH]c12 | 8.12 | – | –
20 | Cc1ccc2c(n1)C(=O)CC1(CCN(C(=O)c3cc(C)c4[nH]ncc4c3)CC1)O2 | 6.44 | – | –
21 | COc1cccc2c1C(=O)CC1(CCN(C(=O)c3ccc4nc(-c5ccnnc5)[nH]c4c3)CC1)O2 | 7.00 | – | –
22 | Cc1cc(C(=O)N2CCC3(CC2)CC(=O)c2c(ccnc2OCC(C)C)O3)cc2cn[nH]c12 | 7.64 | 7.01 | –
23 | Cc1ccc2cc(CC3CCN(C(=O)c4cccc(-c5cn[nH]c5)c4)CC3)ccc2n1 | 5.90 | – | –
24 | Cc1cc2c(cc1C)C(=O)CC1(CCN(C(=O)c3cccc4cn[nH]c34)CC1)O2 | – | 6.40 | –
25 | Cc1cc(C)c2c(c1)C(=O)CC1(CCN(C(=O)c3cccc4cn[nH]c34)CC1)O2 | – | < 6.00 | –
26 | Cc1ncc(-c2ccc3c(c2)C(=O)CC2(CCN(C(=O)c4cc(C)c5[nH]ncc5c4)CC2)O3)o1 | 7.77 | 7.41 | –
27 | Cc1noc(C)c1-c1ccc2c(c1)C(=O)CC1(CCN(C(=O)c3cc(C)c4[nH]ncc4c3)CC1)O2 | 7.89 | 8.19 | –
28 | COc1cccc2c1C(=O)CC1(CCN(C(=O)c3cc(C)c4nc[nH]c4c3)CC1)O2 | 6.76 | 6.90 | –

Further lines, with some results ahead:

Row | pIC50 (Acetyl-CoA carboxylase 1) | pIC50 (Acetyl-CoA carboxylase 2) | SMILES | further results
29 | 6.74 | – | COc1cc2c(cn1)OC1(CCN(C(=O)c3cc(C)c4[nH]ncc4c3)CC1)CC2=O | –
30 | 6.99 | 6.82 | CCc1cc(C(=O)N2CCC3(CC2)CC(=O)c2c(OC)cccc2O3)cc2cn[nH]c12 | –
31 | 7.61 | – | Cc1cc(C(=O)N2CCC3(CC2)CC(=O)c2cc(-c4cnn(C)c4)ncc2O3)cc2cn[nH]c12 | –
32 | 8.13 | – | Cc1cc(C(=O)N2CCC3(CC2)CC(=O)c2cc(-c4cn[nH]c4)ccc2O3)cc2cn[nH]c12 | –
33 | 7.21 | – | CCOc1nccc2c1C(=O)CC1(CCN(C(=O)c3cc(C)c4[nH]ncc4c3)CC1)O2 | –
34 | 7.19 | 7.80 | COc1cccc2c1C(=O)CC1(CCN(C(=O)c3cc(C)c4[nH]c(C(N)=O)cc4c3)CC1)O2 | –
35 | 7.52 | 8.35 | Cc1cc(C(=O)N2CCC3(CC2)CC(=O)c2c(ccnc2OC(C)C)O3)cc2cn[nH]c12 | –
36 | 5.52 | – | Cc1ccc2cc(CC3CCN(C(=O)c4cccc(-c5cc[nH]n5)c4)CC3)ccc2n1 | Cmax [1]: 91.5 ng/mL; clearance [2]: 34.1 mL/min/kg; Vd [3]: 2.8 L/kg; bioavailability [4]: 7%; half-life [5]: 1.8 h
37 | 7.07 | – | COc1nccc2c1C(=O)CC1(CCN(C(=O)c3cc(C)c4[nH]ncc4c3)CC1)O2 | –
38 | 5.05 | – | Cc1ccc2cc(CC3CCN(C(=O)c4ccnc5ccccc45)CC3)ccc2n1 | –
39 | 6.12 | 6.19 | Cc1n[nH]c2ccc(C(=O)N3CCC4(CC3)CC(=O)c3ncccc3O4)cc12 | –
40 | 6.01 | – | Cn1cc(-c2cc3c(cn2)OC2(CCN(C(=O)c4ccc5nc(-c6ccn(C)n6)[nH]c5c4)CC2)CC3=O)cn1 | –
41 | 7.22 | 7.29 | COc1cccc2c1C(=O)CC1(CCN(C(=O)c3ccc4nc(-c5ccncc5)[nH]c4c3)CC1)O2 | –
42 | 7.92 | 7.70 | Cc1n[nH]c2c(C)cc(C(=O)N3CCC4(CC3)CC(=O)c3c(ccnc3OC(C)C)O4)cc12 | half-life [6]: 1.4 h; clearance [7]: 31 mL/min/kg; Vd [8]: 3.3 L/kg; bioavailability [9]: 32%; bioavailability [10]: 8%; bioavailability [11]: 52%; half-life [12]: 6.1 h; clearance [13]: 3.6 mL/min/kg; Vd [14]: 1.6 L/kg
43 | 6.81 | – | Cc1cc(C(=O)N2CCC3(CC2)CC(=O)c2ncccc2O3)cc2cn[nH]c12 | –
44 | 5.87 | – | Cc1cc(C(=O)N2CCC3(CC2)CC(=O)c2nc(N)ccc2O3)cc2cn[nH]c12 | –
45 | 6.66 | 6.79 | COc1cccc2c1C(=O)CC1(CCN(C(=O)c3ccc4c(C)n[nH]c4c3)CC1)O2 | –
46 | 7.37 | 7.96 | CNC(=O)c1cc2cc(C(=O)N3CCC4(CC3)CC(=O)c3c(OC)cccc3O4)ccc2[nH]1 | –
47 | 7.80 | 7.80 | COc1cccc2c1C(=O)CC1(CCN(C(=O)c3ccc4nc(-c5ccccc5)[nH]c4c3)CC1)O2 | –
48 | 5.47 | – | Cc1ccc2cc(CC3CCN(C(=O)c4cccc5cn[nH]c45)CC3)ccc2n1 | Cmax [1]: 617 ng/mL; clearance [2]: 44.3 mL/min/kg; Vd [3]: 2.4 L/kg; bioavailability [4]: 45%; half-life [5]: 1.7 h
